Assay [1] has as its target T1, Thioredoxin reductase (Homo sapiens, UniProt Q16881+Q9NNW7+Q86VQ6). Kind of assay: Inhibitory concentration used to inhibit the enzyme competitively with the substrate. The class given is protein assay. An outline of the steps: (§1)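 Reversible competitive component. About 2 nM placental hTrxR with DTNB 50 μM–1 mM and a single inhibitor concentration (10 nM–1 μM) in phosphate/EDTA buffer, pH 7.4. Started with 200 μM NADPH at 25 °C, TNB formation read at 412 nm. Km' compared with Km without inhibitor; Ki = Km[I]/(Km' − Km).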

In assay [2] the target is T1, Thioredoxin reductase. As to the kind of experiment: Inhibitory concentration at 50% inhibition. The class given is protein assay. An outline of the steps:
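Tight-binding hTrxR inhibition. Human placental TrxR (~2 nM) in 100 mM potassium phosphate, 2 mM EDTA, pH 7.4, reduced with 200 μM NADPH, then preincubated with varying inhibitor for 5 min at 25 °C (footnote says 2 min). Activity started with 3 mM DTNB and read as A412 increase. IC50 taken from dose-response curves.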

The test system of a further assay is HNO199 cell line. As to the kind of experiment: 50% Growth inhibition on HNO199 head and neck squamous carcinoma cell lines. The class given is functional, cell-based. An outline of the steps:
(§2)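 BrdU incorporation proliferation assay. 7×10^3 cells/well in RPMI 1640 with 10% FCS, 8 replicas. Compound added 24 h after seeding at 1, 5, 10 or 20 μM, either once or three times at 24 h intervals; 67 h total incubation. BrdU (100 μM final) added 48 h after first addition. Absorbance expressed relative to untreated controls (100%). IC50 ± SD from ≥2 independent experiments.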

In another assay the test system is HNO 97 cell line. Kind of assay: 50% Growth inhibition on HNO97 head and neck squamous carcinoma cell lines. The format is functional, cell-based. An outline of the steps: as §2
Another assay relates to NCH89. Kind of assay: 50% Growth inhibition on NCH89 glioma cell lines. The class given is functional, cell-based. An outline of the steps:
as §2

Another assay relates to NCH82. As to the kind of experiment: 50% Growth inhibition on NCH82 glioma cell lines.
In a further assay the test system is NCH37. As to the kind of experiment: 50% Growth inhibition on NCH37 glioma cell lines.
For assay [3], the target named is Glutathione reductase, mitochondrial (Homo sapiens) (UniProt P00390). As to the kind of experiment: Percent inhibition of the glutathione reductase after 2 min incubation at 10 uM inhibitory concentration. In short, it runs like this: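 Human glutathione reductase in 47 mM potassium phosphate, 1 mM EDTA, 200 mM KCl, pH 6.9, 100 μM NADPH. Enzyme preincubated 2 min with 10 μM compound in the assay mixture, then started with 1 mM GSSG at 25 °C. NADPH consumption followed as A340 decrease; percent inhibition versus uninhibited enzyme.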

Assay [4] addresses T1, Thioredoxin reductase. As to the kind of experiment: Michaelis-Menten constant (Km') for DTNB (5,5'-dithiobis(2-nitrobenzoate) in the presence of the compound. The format is protein assay. In short, it runs like this: as §1
In assay [5] the target is T1, Thioredoxin reductase. As to the kind of experiment: Inhibitory concentration for Km'. The class given is protein assay. An outline of the steps: as §1
The target in assay [6] is Glutathione reductase, mitochondrial (Homo sapiens) (UniProt P00390). Kind of assay: Percent GR activity after exposure to 3x1 uM concentration at regular intervals of 0,24,48 hours for the period of 67 hours. In short, it runs like this: (§3)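 NCH37 glioblastoma cells in RPMI 1640 with 10% FCS at 37 °C, 5% CO2, given compound once or as doses at 0, 24 and 48 h. Sampled at 30, 90, 270 min or 67 h. Intact cells washed in PBS and sonicated; cleared lysate assayed. TrxR used 100 μM E. coli thioredoxin, with NADPH oxidase background subtracted. GR used the GSSG/NADPH A340 assay. mU/10^6 cells given as % of untreated controls, mean of three experiments.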

The target in assay [7] is T1, Thioredoxin reductase. Kind of assay: Percent TrxR activity after exposure to 3x5 uM concentration at regular intervals of 0,24,48 hours for the period of 67 hours. The format is functional. An outline of the steps:
as §3

In assay [8] the target is Glutathione reductase, mitochondrial (Homo sapiens) (UniProt P00390). As to the kind of experiment: Percent GR activity after exposure to 10 uM for 67 hr. An outline of the steps: as §3
Assay [9] concerns the target T1, Thioredoxin reductase. Kind of assay: Percent TrxR activity after exposure to 3x10 uM concentration at regular intervals of 0,24,48 hours for the period of 67 hours. The format is functional. In short, it runs like this:
as §3

For assay [10], the target named is T1, Thioredoxin reductase. Kind of assay: Percent TrxR activity after exposure to 1 uM for 270 mins. The class given is functional. In short, it runs like this:
as §3

Assay [11] addresses Glutathione reductase, mitochondrial (Homo sapiens) (UniProt P00390). Kind of assay: Percent GR activity after exposure to 3x10 uM concentration at regular intervals of 0,24,48 hours for the period of 67 hours. An outline of the steps:
as §3

For assay [12] the target is unchanged. As to the kind of experiment: Percent GR activity after exposure to 5 uM for 67 hr. An outline of the steps: as §3
The target is the same in assay [13]. Kind of assay: Percent GR activity after exposure to 1 uM for 30 min. An outline of the steps: as §3
Assay [14] deals with T1, Thioredoxin reductase. As to the kind of experiment: Percent TrxR activity after exposure to 1 uM for 30 mins. The format is functional. In short, it runs like this:
as §3

Assay [15] has as its target Glutathione reductase, mitochondrial (Homo sapiens) (UniProt P00390). As to the kind of experiment: Percent GR activity after exposure to 3x5 uM concentration at regular intervals of 0,24,48 hours for the period of 67 hours. An outline of the steps: as §3
Assay [16] deals with T1, Thioredoxin reductase. Kind of assay: Percent TrxR activity after exposure to 1 uM for 90 mins. The format is functional. In short, it runs like this: as §3
In assay [17] the target is T1, Thioredoxin reductase. Kind of assay: Percent TrxR activity after exposure to 3x1 uM concentration at regular intervals of 0,24,48 hours for the period of 67 hours. The format is functional. An outline of the steps:
as §3

For assay [18], the target named is T1, Thioredoxin reductase. As to the kind of experiment: Percent TrxR activity after exposure to 1 uM for 67h. The format is functional. In short, it runs like this:
as §3

Assay [19] deals with T1, Thioredoxin reductase. Kind of assay: Percent TrxR activity after exposure to 5 uM for 67 hr. The class given is functional. An outline of the steps: as §3
Assay [20] concerns the target Glutathione reductase, mitochondrial (Homo sapiens) (UniProt P00390). As to the kind of experiment: Percent GR activity after exposure to 1 uM for 270 min. An outline of the steps: as §3
Assay [21] concerns the target T1, Thioredoxin reductase. As to the kind of experiment: Percent TrxR activity after exposure to 10 uM for 67 hrs. The format is functional. In short, it runs like this:
as §3

Assay [22] addresses Glutathione reductase, mitochondrial (Homo sapiens) (UniProt P00390). Kind of assay: Percent GR activity after exposure to 1 uM for 67 hr. An outline of the steps:
as §3

For assay [23] the target is unchanged. As to the kind of experiment: Percent GR activity after exposure to 1 uM for 90 min. In short, it runs like this:
as §3

Assay [24] has as its target T1, Thioredoxin reductase. Kind of assay: Percent TrxR activity after exposure to 5 uM for 30 mins. The class given is functional. An outline of the steps:
as §3

T1 sequence (Q86VQ6 whole entry, looked up, chain 1 of 3): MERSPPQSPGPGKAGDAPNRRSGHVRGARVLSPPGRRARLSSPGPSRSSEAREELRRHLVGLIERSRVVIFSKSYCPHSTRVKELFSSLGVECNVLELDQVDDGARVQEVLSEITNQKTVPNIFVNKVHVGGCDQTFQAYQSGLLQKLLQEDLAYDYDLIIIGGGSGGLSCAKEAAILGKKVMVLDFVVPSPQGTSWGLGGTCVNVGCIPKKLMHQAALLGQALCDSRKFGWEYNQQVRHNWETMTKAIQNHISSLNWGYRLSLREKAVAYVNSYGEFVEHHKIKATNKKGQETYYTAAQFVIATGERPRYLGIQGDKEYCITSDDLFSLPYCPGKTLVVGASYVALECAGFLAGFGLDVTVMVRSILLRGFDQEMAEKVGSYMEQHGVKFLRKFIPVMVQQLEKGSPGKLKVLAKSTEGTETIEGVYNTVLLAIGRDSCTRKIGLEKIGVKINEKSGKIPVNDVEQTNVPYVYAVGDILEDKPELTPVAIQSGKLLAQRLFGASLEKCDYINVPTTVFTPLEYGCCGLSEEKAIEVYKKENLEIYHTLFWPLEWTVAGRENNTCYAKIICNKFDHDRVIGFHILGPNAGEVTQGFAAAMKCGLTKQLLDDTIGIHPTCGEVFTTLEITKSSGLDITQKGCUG
T1 sequence (Q9NNW7 whole entry, looked up, chain 2 of 3): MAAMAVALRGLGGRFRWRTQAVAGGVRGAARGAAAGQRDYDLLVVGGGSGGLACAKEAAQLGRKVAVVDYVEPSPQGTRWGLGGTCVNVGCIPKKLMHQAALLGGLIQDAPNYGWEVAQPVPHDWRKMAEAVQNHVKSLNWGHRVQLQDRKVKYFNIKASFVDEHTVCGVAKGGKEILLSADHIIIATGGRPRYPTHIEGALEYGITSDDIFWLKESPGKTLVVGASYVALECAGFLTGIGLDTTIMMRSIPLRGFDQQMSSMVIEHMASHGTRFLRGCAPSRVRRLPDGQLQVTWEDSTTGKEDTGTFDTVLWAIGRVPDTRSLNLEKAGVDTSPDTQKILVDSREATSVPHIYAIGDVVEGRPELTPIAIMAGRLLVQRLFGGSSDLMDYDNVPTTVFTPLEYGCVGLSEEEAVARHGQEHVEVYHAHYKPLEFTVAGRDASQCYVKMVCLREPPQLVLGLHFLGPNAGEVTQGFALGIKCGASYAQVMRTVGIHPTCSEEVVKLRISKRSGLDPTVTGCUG
T1 sequence (Q16881 whole entry, looked up, chain 3 of 3): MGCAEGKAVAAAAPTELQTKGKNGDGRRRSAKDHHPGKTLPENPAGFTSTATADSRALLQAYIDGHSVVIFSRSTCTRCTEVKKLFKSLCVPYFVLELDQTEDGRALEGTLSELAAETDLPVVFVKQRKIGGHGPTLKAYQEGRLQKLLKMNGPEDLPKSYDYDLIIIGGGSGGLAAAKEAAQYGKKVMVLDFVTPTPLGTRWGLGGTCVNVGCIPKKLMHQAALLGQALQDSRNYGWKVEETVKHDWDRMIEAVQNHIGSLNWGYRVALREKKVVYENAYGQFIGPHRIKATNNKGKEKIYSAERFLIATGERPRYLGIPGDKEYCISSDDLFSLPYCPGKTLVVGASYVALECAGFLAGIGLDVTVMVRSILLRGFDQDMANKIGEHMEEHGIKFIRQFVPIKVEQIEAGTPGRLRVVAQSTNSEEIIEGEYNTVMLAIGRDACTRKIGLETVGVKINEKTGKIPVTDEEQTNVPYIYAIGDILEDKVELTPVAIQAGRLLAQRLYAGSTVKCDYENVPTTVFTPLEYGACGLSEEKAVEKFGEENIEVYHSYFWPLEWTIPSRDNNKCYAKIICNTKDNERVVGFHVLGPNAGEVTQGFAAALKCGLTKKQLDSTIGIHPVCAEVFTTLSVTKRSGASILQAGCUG
Chain of Glutathione reductase, mitochondrial (Homo sapiens) (P00390 whole entry): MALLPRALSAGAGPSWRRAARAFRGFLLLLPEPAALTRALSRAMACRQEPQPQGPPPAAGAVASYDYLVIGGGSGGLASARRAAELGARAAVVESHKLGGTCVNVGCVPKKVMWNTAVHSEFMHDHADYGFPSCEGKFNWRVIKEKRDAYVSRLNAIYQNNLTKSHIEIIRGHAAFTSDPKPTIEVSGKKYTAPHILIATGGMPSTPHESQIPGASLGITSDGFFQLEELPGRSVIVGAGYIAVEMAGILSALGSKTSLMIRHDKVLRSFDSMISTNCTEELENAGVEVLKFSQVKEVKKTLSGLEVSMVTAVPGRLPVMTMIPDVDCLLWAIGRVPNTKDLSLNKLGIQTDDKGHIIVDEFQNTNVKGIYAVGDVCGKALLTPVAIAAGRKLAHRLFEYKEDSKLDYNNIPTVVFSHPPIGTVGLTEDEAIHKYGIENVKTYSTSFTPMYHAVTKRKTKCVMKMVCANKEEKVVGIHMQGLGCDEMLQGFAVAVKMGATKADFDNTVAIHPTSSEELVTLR

For the substance “2-Mercaptopyrimidine (4'-chloro-2,2':6',2''-terpyridine)platinum (II) Nitrate [listing 1 of 2 here]”, the Ki (usually a dissociation constant, usually derived from enzyme kinetics or from competition with a known ligand) on Thioredoxin reductase [1] amounted to 0.017 µM. Besides, the IC50 – broadly, the concentration that inhibits the measured activity by half – at Thioredoxin reductase [2] worked out at 0.007 µM.

Turning to “4-Mercaptopyridine (4'-chloro-2,2':6',2''-terpyridine)platinum (II) Nitrate [listing 1 of 2 here]”, the IC50 was determined as 9.2 µM in the assay with HNO199 cell line; 5.5 µM in the assay on HNO 97 cell line; 2.5 µM in the assay with NCH89; 7.4 µM in the assay with NCH82; 10.5 µM with NCH37; 0.004 µM on Thioredoxin reductase [2]. Further, on Thioredoxin reductase [1], the Ki is 0.005 µM.

“4-Mercaptoethanol-(2,2':6',2''-terpyridine)platinum (II) Nitrate [listing 1 of 2 here]” gave an inhibition constant Ki on Thioredoxin reductase [1] of 0.348 µM. On Thioredoxin reductase [2], it took 0.035 µM to reach half-maximal inhibition (IC50).

For “2-Mercaptoimidazole Bis[(4'-chloro-2,2':6',2''-terpyridine)platinum (II)] Trinitrate [listing 1 of 2 here]”, in [3], the inhibition – broadly, the drop in the measured response relative to a control, in per cent – is 20%. The Km' at Thioredoxin reductase [4] came to 1010 µM. Besides, the [I] for Km' on Thioredoxin reductase [5] was determined as 0.1 µM.

Consider “4-Mercaptoethanol-(2,2':6',4'-chloro,2''-terpyridine)platinum (II) Nitrate [listing 1 of 2 here]”, for which the inhibition in [3] came to 55%. Also, the Km' at Thioredoxin reductase [4] amounted to 4740 µM. Moreover, on Thioredoxin reductase [5], the [I] for Km' amounted to 1 µM.

With “4-Mercaptoethanol-(2,2':6',2''-terpyridine)platinum (II) Nitrate [listing 2 of 2 here]”, the inhibition in assay [3] is 7%. In addition, the Km' on Thioredoxin reductase [4] is 399 µM. Further, the [I] for Km' at Thioredoxin reductase [5] came out at 1 µM.

As to “4-Mercaptopyridine (4'-chloro-2,2':6',2''-terpyridine)platinum (II) Nitrate [listing 2 of 2 here]”, the Activity was 180% in [6]; 60% at Thioredoxin reductase [7]; 260% in assay [8]; 5% at Thioredoxin reductase [9]; 90% on Thioredoxin reductase [10]; 180% in assay [11]. In addition, the Activity in assay [12] was 200%; in assay [13], 90%; on Thioredoxin reductase [14] it was 50%; in assay [15], 220%; on Thioredoxin reductase [16], 50%; at Thioredoxin reductase [17], 110%. Besides, the Activity on Thioredoxin reductase [18] is 160%; at Thioredoxin reductase [19], 130%; in assay [20] it was 110%; at Thioredoxin reductase [21], 80%; in assay [22] it was 220%; in [23] it was 90%. The substance further came in with an Activity on Thioredoxin reductase [24] of 30%. In addition, in assay [3], the inhibition was found to be 90%. In addition, at Thioredoxin reductase [4], the Km' is 1060 µM. This substance also showed a [I] for Km' at Thioredoxin reductase [5] of 0.05 µM.

“2-Mercaptopyridine (4'-chloro-2,2':6',2''-terpyridine)platinum (II) Nitrate [listing 1 of 2 here]” registered a Ki at Thioredoxin reductase [1] of 0.007 µM. The substance also showed an IC50 on Thioredoxin reductase [2] of 0.006 µM.

“4-Mercaptoethanol-(2,2':6',4'-chloro,2''-terpyridine)platinum (II) Nitrate [listing 2 of 2 here]” came in with a Ki on Thioredoxin reductase [1] of 0.022 µM. The substance also registered an IC50 against Thioredoxin reductase [2] of 0.03 µM.

As to “2-Mercaptopyridine (4'-chloro-2,2':6',2''-terpyridine)platinum (II) Nitrate [listing 2 of 2 here]”, the inhibition in [3] came to 47%. In addition, the Km' at Thioredoxin reductase [4] was 247 µM. On Thioredoxin reductase [5], this substance registered a [I] for Km' of 0.01 µM.

Substance “2-Mercaptoimidazole Bis[(4'-chloro-2,2':6',2''-terpyridine)platinum (II)] Trinitrate [listing 2 of 2 here]” came in with a Ki at Thioredoxin reductase [1] of 0.011 µM. Inhibition at Thioredoxin reductase [2] was half-maximal at 0.003 µM (IC50).

As to “2-Mercaptopyrimidine (4'-chloro-2,2':6',2''-terpyridine)platinum (II) Nitrate [listing 2 of 2 here]”, in assay [3], the inhibition is 66%. The Km' at Thioredoxin reductase [4] was found to be 715 µM. The substance also had a [I] for Km' at Thioredoxin reductase [5] of 0.1 µM.

(Values after ChEMBL document CHEMBL1134566, “Human thioredoxin reductase is efficiently inhibited by (2,2':6',2' '-terpyridine)platinum(II) complexes. Possible implications for a novel antitumor strategy” (J Med Chem, 2001).)
